Laboratory results taken from article PMC4480188 (Experimental parasitology, 2015).
Where “and” joins values, the source holds several entries; their conditions need not be identical. Identical values can stand only once. Entries after “also recorded” stand apart in the source; their conditions may differ. Like-named read-outs stand apart in the source and are kept apart here. Marks after values point to notes of the source that are not given here.

Legend:
[1] = test system: P. falciparum gametocytes; type: cell-based, Plasmodium falciparum; settings: 48 h
In short: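 Gametocytes came from P. falciparum cultured continuously for 6–8 weeks at >10% parasitemia, with weekly sorbitol synchronization, in human erythrocytes at 37 °C under 5% O2/5% CO2/90% N2. Gametocyte cultures were exposed to test compound at 10 or 20 μM for 48 h alongside untreated controls. Giemsa-stained smears of culture pellets were then examined by light microscopy for gametocyte morphology.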

[2] = test system: human normal skin fibroblast FF 2441 cells; settings: read-out: IC50, FF 2441 cells; MTS assay, ± SEM; ref Robertson et al. (2014); cited from earlier work
[3] = test system: P. falciparum 3D7; assay: Antimalarial activity by SYBR Green assay; type: cell-based, Plasmodium falciparum; settings: for IC50: mean of three independent experiments ± SEM; for Antimalarial activity: summary of IC50 results
[4] = test system: human metastatic melanoma UACC 903 cells; settings: read-out: IC50, UACC 903 cells; MTS assay, ± SEM; ref Robertson et al. (2014); cited from earlier work
[5] = test system: P. falciparum 3D7 parasites (asexual stage, ring stage); type: cell-based, Plasmodium falciparum; settings: for Antimalarial activity, ranking among the three compounds tested: 2.5-20 μM, 24-72 h, microscopy
In short: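 Sorbitol-synchronized P. falciparum 3D7 in human erythrocytes (37 °C, 5% O2/5% CO2/90% N2) was treated at ring stage (8–10 h post-invasion, 4–6% parasitemia) with 2.5, 5, 10 or 20 μM test compound, or left untreated. Aliquots were taken at 24, 48 and 72 h for Giemsa-stained thin smears. Percent parasitemia and stage (rings, trophozoites, schizonts) were scored by light microscopy.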

[6] = up to 20 μM, 48 h, ring stage treated
[7] = 2.5 μM, 48 h, treated at ring stage
[8] = 2.5 μM, 72 h, treated at ring stage
[9] = 5 μM, 24 h, treated at ring stage
[10] = 5 μM, 48 h, treated at ring stage
[11] = 5 μM, 72 h, NVP = no viable parasites
[12] = 10 μM, 24 h, treated at ring stage
[13] = 10 μM, 72 h, NVP = no viable parasites
[14] = 20 μM, 24 h, NVP = no viable parasites
[15] = 20 μM, 48 h, ring-stage (R) parasites, NVP = no viable parasites
[16] = 20 μM, 72 h, NVP = no viable parasites
[17] = 10 μM, 48 h, ring-stage (R) parasites

Compound | IC50 ([3]; read-out: IC50, 3D7, 72 h) | IC50 [2] [µM] | Inhibition of parasite growth [3, 6] | IC50 [4] [µM] | Percent parasitemia and parasite growth stage [5, 7] | Percent parasitemia and parasite growth stage [5, 8] | Percent parasitemia and parasite growth stage [5, 9] | Percent parasitemia and parasite growth stage [5, 10] | Percent parasitemia and parasite growth stage [5, 11] | Percent parasitemia and parasite growth stage [5, 12] | Percent parasitemia and parasite growth stage [5, 13] | Percent parasitemia and parasite growth stage [5, 14] | Percent parasitemia and parasite growth stage [5, 15] | Percent parasitemia and parasite growth stage [5, 16] | Antimalarial activity, ranking among the three compounds tested [5] | Antimalarial activity [3] | Percent parasitemia and parasite growth stage [5, 17] | Inhibition of parasite growth ([3]; 20 μM, 72 h) | other results
CC(C)c1ccc2c(c1)CC[C@H]1[C@](C)(CN)CCC[C@]21C [compound 1, dehydroabietylamine] | 1.8 ± 0.22 µM | 8.9 ± 0.68 | efficiently inhibited parasite growth in a dose dependent manner | 1.4 ± 0.24 | 10.3 ± 1.3 (R) % | 9.1 ± 0.5 (T) ^b % | 5.5 ± 0.3 (T) % | 6.1 ± 1.5 (T, S, R) % | NVP | 3.3 ± 0.3 (T) % | NVP | NVP^c | NVP | NVP | most active |  |  |  | Gametocidal effect ([1]; 10 μM): gametocytes shrunk and condensed into non-viable, rounded condensed bodies; Gametocidal effect ([1]; 20 μM): completely lysed gametocytes; Parasites developed into trophozoites ([5]; 10 μM, 24 h treatment): ~ 60%; Remaining trophozoites still at the trophozoite and schizont stages, unhealthy ([5]; 10 μM, 48 h): ~ 73%; Percent parasitemia and parasite growth stage ([5]; 10 μM, 48 h, ring-stage (R) parasites, listed as Dehydroabietylamine): 2.5 ± 0.2%; Percent parasitemia and parasite growth stage ([5]; 10 μM, 48 h, ring-stage (R) parasites, listed as dehydroabietylamine): ~ 2.5%; Trophozoites matured into healthy schizonts ([5]; 10 μM, by 48 h): ~ 27%; Effect on parasite development ([5]; 20 μM, 24 h): completely inhibited parasite development into trophozoites
CC(C)C1=CC2=CC[C@@H]3[C@](C)(CCC[C@@]3(C)C(=O)O)[C@H]2CC1 [compound 3, abietic acid] |  | > 100 | negligible activity | > 100 | 21.6 ± 1.0 (R) % | 20.6 ± 1.2 (T) % | 6.0 ± 0.3 (T) % | 22.0 ± 1.3 (R) % | 20.6 ± 0.4 (T) % | 5.7 ± 0.3 (T) % | 20.0 ± 0.2 (T) % | 5.9 ± 0.4 (T) % | 20.6 ± 0.9 (R) % | 15.1 ± 0.3 (T) % | negligibly active |  | 22.3 ± 0.6 (R) % |  | Gametocidal effect ([1]; 10 and 20 μM): no activity; also recorded: no effect on gametocytes; IC50 ([3]; Plasmodium falciparum, 3D7, 72 h, read-out: IC50, 3D7, 72 h): ~82 µM; Effect on parasite growth ([5]; 20 μM, second life cycle): noticeably inhibit parasite growth; Effect on parasite growth ([5]; 2.5, 5, and 10 μM, 72 h culturing period): no effect on parasite growth

The next lines start with results.

IC50 ([3]; read-out: IC50, 3D7, 72 h) | Compound | IC50 [2] [µM] | Inhibition of parasite growth [3, 6] | IC50 [4] [µM] | Percent parasitemia and parasite growth stage [5, 7] | Percent parasitemia and parasite growth stage [5, 8] | Percent parasitemia and parasite growth stage [5, 9] | Percent parasitemia and parasite growth stage [5, 10] | Percent parasitemia and parasite growth stage [5, 11] | Percent parasitemia and parasite growth stage [5, 12] | Percent parasitemia and parasite growth stage [5, 13] | Percent parasitemia and parasite growth stage [5, 14] | Percent parasitemia and parasite growth stage [5, 15] | Percent parasitemia and parasite growth stage [5, 16] | Antimalarial activity, ranking among the three compounds tested [5] | Antimalarial activity [3] | Percent parasitemia and parasite growth stage [5, 17] | Inhibition of parasite growth ([3]; 20 μM, 72 h) | other results
0.36 ± 0.13 µM | CC(C)c1ccc2c(c1)CCC1C(C)(CNC(=O)c3ccccc3)CCCC21C (stereo not drawn) [2d, N-dehydroabietylbenzamide] | > 100 |  | > 100 |  |  |  |  |  |  |  |  |  |  |  | good to excellent antimalarial activity; also recorded: most potent antimalarial activity |  |  | 
8.2 ± 0.48 µM | CC(C)C1=CC2=CC[C@H]3[C@](C)(CN)CCC[C@]3(C)[C@H]2CC1 [4d, abietylamine] | 8.3 ± 0.41 |  | 2.1 ± 0.25 | 20.4 ± 1.3 (R) % | 10.0 ± 0.5 (T) % | 6.0 ± 0.4 (T) % | 16.1 ± 1.5 (R) % | 9.0 ± 0.4 (T) ^b % | 4.3 ± 0.4 (T) % | 8.3 ± 0.1 (T) ^b % | 3.7 ± 0.3 (T) % |  | NVP ^b | moderately active |  | 10.1 ± 0.6% |  | Inhibition of parasite growth ([5]; 2.5 μM, by 72 h): about 50%; Parasites developed into trophozoites ([5]; 20 μM, 24 h period): ~ 60%; Percent parasitemia and parasite growth stage ([5]; 20 μM, 48 h, ring-stage (R) parasites, NVP = no viable parasites, listed as Abietylamine): 2.4 ± 0.5%; Percent parasitemia and parasite growth stage ([5]; 20 μM, 48 h, ring-stage (R) parasites, NVP = no viable parasites, listed as abietylamine): ~ 2.4%; Parasites at the trophozoite and schizont stages ([5]; 20 μM, 48 h, share of those that developed into trophozoites): ~ 45%; Effect on parasites ([5]; 20 μM, by 72 h): completely killed the parasites
~90.6 µM and 90.6 µM | CC(C)c1ccc2c(c1)CC[C@H]1[C@](C)(CNC(c3ccccc3)(c3ccccc3)c3ccccc3)CCC[C@]21C [2f] | > 100 |  | > 100 |  |  |  |  |  |  |  |  |  |  |  |  |  | not inhibitory | 
13.3 ± 0.44 µM | CCC(=O)NCC1(C)CCCC2(C)c3ccc(C(C)C)cc3CCC12 (stereo not drawn) [2c, N-dehydroabietylpropionamide] | > 100 |  | 89.4 ± 3.3 |  |  |  |  |  |  |  |  |  |  |  | good to excellent antimalarial activity |  | complete inhibition | 
